Results: article PMC3072167 (Bioorganic & medicinal chemistry letters, 2011)
“Also recorded” adds a separate entry of the source.

Experiments:
[1] = target: chymotrypsin-like (ChT-L) activities of the 20S proteasome (Homo sapiens, UniProt P28074); experiment: Inhibition of chymotrypsin-like; format: biochemical; settings: qualitative statements in text
[2] = target: chymotrypsin-like activity of the proteasome (Homo sapiens, UniProt P28074); experiment: Enzyme kinetic study; format: biochemical
How it was run: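 The 20S proteasome chymotrypsin-like activity was measured across a range of Suc-Leu-Leu-Val-Tyr-AMC concentrations, with or without 2 μM or 4 μM test compound. Cleaved substrate was read as fluorescence units, and reaction rates were plotted as Lineweaver-Burk plots to derive Km and Vmax. Each point is the average of two independent experiments.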

[3] = test system: HeLa Ub^G76V-GFP cells; experiment: Cell based proteasome assay: accumulation of UbG76V-GFP; settings: 7.5 uM for 24 hours; fluorescence microscope
How it was run: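 HeLa cells stably expressing UbG76V-GFP, seeded at 10,000 cells per well in growth medium, were cultured with test compound (7.5 uM) for 24 hours. Intracellular UbG76V-GFP accumulation was recorded as green fluorescence by fluorescence microscopy.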

| Structure (SMILES) | Inhibition of the chymotrypsin-like activity of the 20S proteasome, in words [1] | also measured |
| --- | --- | --- |
| CCOC(=O)CC[C@@H](C)[C@H]1CC[C@H]2[C@@H]3CC[C@@H]4C[C@H](OC(=O)CCCCCC(=O)O)CC[C@]4(C)[C@H]3CC[C@]12C [Compound 17] | loss of inhibitory activity |  |
| COC(=O)CC[C@@H](C)[C@H]1CC[C@H]2[C@@H]3CC[C@@H]4C[C@H](OC(=O)Cc5cccc(CC(=O)O)c5)CC[C@]4(C)[C@H]3CC[C@]12C [Compound 15] | lost the inhibitory activity; also recorded: loss of inhibitory activity |  |
| CCOC(=O)CC[C@@H](C)[C@H]1CC[C@H]2[C@@H]3CC[C@@H]4C[C@H](O)CC[C@]4(C)[C@H]3CC[C@]12C [Compound 2] | loss of inhibitory activity |  |
| COC(=O)CC[C@@H](C)[C@H]1CC[C@H]2[C@@H]3CC[C@@H]4C[C@H](OC(=O)CCCCCC(=O)O)CC[C@]4(C)[C@H]3CC[C@]12C [Compound 16] | loss of inhibitory activity |  |
| COC(=O)CC[C@@H](C)[C@H]1CC[C@H]2[C@@H]3CC[C@@H]4C[C@H](O)CC[C@]4(C)[C@H]3CC[C@]12C [Compound 1] | loss of inhibitory activity |  |
| C[C@H](CCC(=O)O)[C@H]1CC[C@H]2[C@@H]3CC[C@@H]4C[C@H](OC(=O)CCCCCC(=O)O)CC[C@]4(C)[C@H]3CC[C@]12C [Compound 8] | did not inhibit |  |
| CC1(C)C=C2[C@H]3CC[C@@H]4[C@@]5(C)CCC(=O)C(C)(C)[C@@H]5CC[C@@]4(C)[C@]3(C)CC[C@@]2(C(=O)O)CC1 [moronic acid, reference compound] | only LA inhibited |  |
| C[C@H]1[C@H](C)CC[C@]2(C(=O)O)CC[C@]3(C)C(=CC[C@@H]4[C@@]5(C)CC[C@H](O)C(C)(C)[C@@H]5CC[C@]43C)[C@H]12 [ursolic acid, reference compound] | only LA inhibited |  |
| C[C@H](CCC(=O)O)[C@H]1CC[C@H]2[C@@H]3CC[C@@H]4C[C@H](OC(=O)CC5(CC(=O)O)CCCC5)CC[C@]4(C)[C@H]3CC[C@]12C [Compound 10] |  | Mode of proteasome inhibition ([2]; Lineweaver-Burk plot, 2 μM and 4 μM compound, substrate Suc-Leu-Leu-Val-Tyr-AMC): noncompetitive inhibitor; Effect on Michaelis-Menten constant (Km) of the substrate ([2]; compound at 2 μM and 4 μM): without affecting; Effect on maximum reaction rate (Vmax) of the proteasomal activity ([2]; compound at 2 μM and 4 μM): reduced; Accumulation of Ub^G76V-GFP (green fluorescence) in cells [3]: resulted in accumulation of Ub^G76V-GFP; also recorded: inhibited the proteasome |
